One may read the IC50 as the midpoint of a concentration-inhibition curve.

One data set deals with PRMT5/MEP50 complex (Homo sapiens, UniProt O14744). Briefly: Inhibition of human full length FLAG-tagged PRMT5/human His6-tagged MEP50 expressed in baculovirus-infected Sf9 cells assessed as reduction in tritium incorporation into peptide substrate using human Histone H4 (1 to 15 residues) and [3H]SAM as substrate preincubated with enzyme and H4 for 30 mins followed by [3H]SAM addition and measured after 120 mins by radioactive flashplate assay.

For data set [1], the target named is Protein arginine N-methyltransferase 5 (Homo sapiens, UniProt O14744). Briefly: Inhibition of PRMT5 in human Z138 cells assessed as reduction in symmetrical dimethylation of arginine containing substrate using SmD3 as substrate incubated for 4 days by In-cell western assay. The format is cell-based.
The test system of the next data set is Z-138. Briefly: Antiproliferative activity against human Z138 cells incubated for 5 days by cell titer-glo assay. The format is functional, cell-based. The note with it: Z-138, 120 h. In general terms: ATP-based viability assays read luminescence as a measure of living cells.
Data set [2] is described as follows: Protein binding in CD-1 mouse plasma. The data set is classed as ADME, cell-free. As to conditions: read-out: PPB (converted).
The nature of data set [3]: Time during which unbound drug concentration exceeds IC90 for inhibition of PRMT5 in human Z138 cells in CD-1 mouse at 100 mg/kg, po. The data set is classed as organism-based. The note with it: in vivo. The method in brief:
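Male CD-1 mice received single oral doses of 10 and 100 mg/kg, and plasma concentration was profiled over time. Unbound concentration was compared with the cellular methyl-mark IC90 after correction for plasma protein binding in mouse plasma. The value is the time this unbound level stayed at or above that IC90.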

Molecules are shown by their SMILES. Where only a bound is given, the exact number is not on record here.

Protein arginine N-methyltransferase 5, sequence (O14744 whole entry): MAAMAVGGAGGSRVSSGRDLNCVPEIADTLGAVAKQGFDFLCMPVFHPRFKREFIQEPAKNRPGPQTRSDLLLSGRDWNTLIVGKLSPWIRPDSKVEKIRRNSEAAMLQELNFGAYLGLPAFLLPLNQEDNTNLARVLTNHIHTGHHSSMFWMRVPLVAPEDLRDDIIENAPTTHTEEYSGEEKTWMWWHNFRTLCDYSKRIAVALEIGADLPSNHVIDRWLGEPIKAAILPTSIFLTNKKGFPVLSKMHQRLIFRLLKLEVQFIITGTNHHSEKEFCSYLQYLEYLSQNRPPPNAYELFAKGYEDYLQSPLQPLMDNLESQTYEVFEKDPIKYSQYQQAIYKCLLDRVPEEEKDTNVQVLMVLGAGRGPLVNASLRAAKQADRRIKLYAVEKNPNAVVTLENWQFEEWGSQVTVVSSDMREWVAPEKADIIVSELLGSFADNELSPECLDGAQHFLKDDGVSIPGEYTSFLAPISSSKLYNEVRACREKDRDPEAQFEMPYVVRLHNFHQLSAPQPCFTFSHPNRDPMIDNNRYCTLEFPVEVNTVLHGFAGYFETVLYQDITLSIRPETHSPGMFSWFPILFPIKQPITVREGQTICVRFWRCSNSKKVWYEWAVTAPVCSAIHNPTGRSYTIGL
PRMT5/MEP50 complex, sequence (O14744 whole entry, the tested form may be a part): as the sequence (O14744 whole entry) above
PRMT5/MEP50 complex, sequence (Q9BQA1 whole entry, further chain, the tested form may be a part): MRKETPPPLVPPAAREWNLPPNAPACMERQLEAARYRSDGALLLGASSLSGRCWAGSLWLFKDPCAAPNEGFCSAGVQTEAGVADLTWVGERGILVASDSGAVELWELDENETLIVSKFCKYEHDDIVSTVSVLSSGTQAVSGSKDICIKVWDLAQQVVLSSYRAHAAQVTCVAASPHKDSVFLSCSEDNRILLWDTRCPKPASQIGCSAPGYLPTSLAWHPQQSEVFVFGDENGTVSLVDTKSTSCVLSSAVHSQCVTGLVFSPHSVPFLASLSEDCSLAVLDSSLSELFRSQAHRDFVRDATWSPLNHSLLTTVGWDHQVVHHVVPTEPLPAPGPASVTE

Consider `OC(COc1cccc(CNC2CCCC2)c1)CN1CCc2ccccc2C1` (stereo not given), for which the IC50 on PRMT5/MEP50 complex is 326 nM.
The same measure, in the same setting: to `OC(COc1cccc(CNC2CCCC2)c1)CN1Cc2ccccc2C1` (stereo not given) belongs 7450 nM.
In the case of `Cn1cnc2ccc(-c3ccnc(NCC(O)CN4CCc5ccccc5C4)c3)cc21` (stereo not given), the IC50 at PRMT5/MEP50 complex stood at 33 nM; in data set [1], 180 nM; with Z-138, 2100 nM.
In the same order, the values of `O=C(NC[C@@H](O)CN1CCc2ccccc2C1)c1cccc(-c2ccccn2)c1` are 95 nM, 406 nM and 18700 nM.
For the compound `O=C(NC[C@H](O)CN1CCc2ccccc2C1)c1cccc(NC2CCOCC2)c1`, the IC50 on PRMT5/MEP50 complex was found to be 18 nM; in data set [1], 13 nM; with Z-138, 384 nM.
For `O=C(COc1cccc2cccnc12)NC[C@@H](O)CN1CCc2ccccc2C1` the same measures were 11 nM, 16 nM and 451 nM.
For `O=C(COc1cccc2cccnc12)NC[C@H](O)CN1CCc2ccccc2C1` the same measures were 144 nM, 327 nM and 12600 nM.
For `O=C(NC[C@H](O)CN1CCc2ccccc2C1)c1cccc(-c2ccccn2)c1`, the figures for the IC50 (on PRMT5/MEP50 complex; in data set [1]; in the data set on Z-138) were 13 nM, 32 nM and 890 nM, respectively.
In the same order, the values of `Cn1cnc2ccc(-c3cccc(OCC(O)CN4CCc5ccccc5C4)c3)cc21` (stereo not given) are 73 nM, 435 nM and 4260 nM.
With `COc1cc2c(cc1OC)CN(CC(O)COc1cccc(CNC3CCCC3)c1)CC2` (stereo not given), on PRMT5/MEP50 complex, the IC50 is more than 50000 nM.
For the compound `O=C(NC[C@H](O)CN1CCc2ccccc2C1)c1cc(NC2COC2)ncn1`, the fraction unbound in data set [2] was 0.7. Besides, in data set [3], the Time is 12 h.
`O=C(NC[C@H](O)CN1CCc2ccccc2C1)c1ccnc(NC2CCC2)c1` registered an IC50 in the data set with Z-138 of 62 nM.
Regarding `CN(Cc1ccccc1)CC(O)COc1cccc(CNC2CCCC2)c1` (stereo not given), the IC50 on PRMT5/MEP50 complex was 26800 nM.
Still for that read-out and setting: to `OC(COc1cccc(CNC2CCCC2)c1)CN1CCc2ccncc2C1` (stereo not given) belongs more than 50000 nM.
Take `O=C(COc1cccc2cccnc12)NCC(O)CN1CCc2ccccc2C1` (racemic): the IC50 is 23 nM at PRMT5/MEP50 complex, 36 nM in data set [1] and 428 nM in the data set with Z-138.
For `O=C(NCC(O)CN1CCc2ccccc2C1)c1cccc(-c2ccccn2)c1` (racemic) the same measures were 13 nM, 37 nM and 1680 nM.

For the origin of these results see ChEMBL document CHEMBL4680074, “Structure and Property Guided Design in the Identification of PRMT5 Tool Compound EPZ015666” (ACS Med Chem Lett, 2016).
